Data reported in ChEMBL document CHEMBL3352586, “Pyridyl benzamides as a novel class of potent inhibitors for the kinetoplastid Trypanosoma brucei” (J Med Chem, 2014).
Converted amounts (≈) assume the structure as drawn.

Legend:
[1] = test system: Trypanosoma brucei brucei; assay: Antimicrobial activity against bloodstream form of Trypanosoma brucei brucei 427 after 48 hrs by alamar blue assay; assay type: functional, organism-based; conditions: Trypanosoma brucei, 427, 48 h
[2] = Selectivity index, ratio of IC50 for HEK293 cells to IC50 for Trypanosoma brucei brucei 427; assay type: toxicity, cell-based; conditions: human, read-out: Ratio IC50
[3] = test system: Trypanosoma brucei brucei; assay: Antimicrobial activity against bloodstream form of Trypanosoma brucei brucei 427 at 10 uM after 48 hrs by alamar blue assay; assay type: functional; conditions: Trypanosoma brucei, 427, 48 h
L6 = assay: Cytotoxicity against rat L6 cells after 70 hrs by alamar blue assay; assay type: cell-based; conditions: L6, 70 h
Method in brief: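 Cytotoxicity on the rat skeletal myoblast L-6 strain, with podophyllotoxin as reference drug.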

[4] = Kinetic solubility of the compound at 10 mg/ml at pH 6.5 by nephelometry; assay type: physicochemical; conditions: buffer, read-out: Kinetic_solubility
Method in brief: (§1)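 Kinetic solubility was read by nephelometry at pH 2 and pH 6.5 and reported as μg/mL ranges.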

[5] = Kinetic solubility of the compound at 10 mg/ml at pH 2 by nephelometry; assay type: physicochemical; conditions: buffer, read-out: Kinetic_solubility; method in brief: as §1
Leishmania donovani = assay: Antimicrobial activity against amastigote form of Leishmania donovani MHOM/ET/67/L82 after 70 hrs by alamar blue assay; assay type: functional, organism-based; conditions: MHOM/ET/67/L82, 70 h
Method in brief: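 Leishmania donovani MHOM-ET-67/L82 axenic amastigotes, with miltefosine as reference drug.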

[6] = Plasma protein binding in human […] by chromatographic method; assay type: ADME, cell-free; conditions: read-out: PPB (converted)
Method in brief: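 Human plasma protein binding was estimated by a chromatographic method.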

Plasmodium falciparum = assay: Antimicrobial activity against erythrocytic stage of Plasmodium falciparum NF54 infected in human washed RBC assessed as [3H]-hypoxanthine incorporation incubated for 48 hrs prior to [3H]-hypoxanthine addition measured after 24 hrs by liquid scintillation counting analysis; assay type: functional, organism-based
[7] = test system: Trypanosoma brucei rhodesiense; assay: Antimicrobial activity against bloodstream form of Trypanosoma brucei rhodesiense STIB 900 after 70 hrs by alamar blue assay; assay type: functional, organism-based; conditions: STIB 900, 70 h
Method in brief: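 Trypanosoma brucei rhodesiense STIB 900 bloodstream-form trypomastigotes, with melarsoprol as reference drug.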

[8] = Partition coefficient, log D of the compound at pH 7.4 by HPLC method; assay type: physicochemical; conditions: octanol/water
Method in brief: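 Distribution coefficient at pH 7.4 was measured chromatographically.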

Liver microsome = assay: Intrinsic clearance in human liver microsomes at 1 uM after 60 mins by LC-MS analysis; assay type: ADME; conditions: 1 h
Method in brief: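 In vitro intrinsic clearance was measured in human liver microsomes and expressed per mg protein. A hepatic extraction ratio (E_H) was predicted from the in vitro data.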

Trypanosoma cruzi = assay: Antimicrobial activity against amastigote form of Trypanosoma cruzi Tulahuen C2C4 infected in rat L6 cells after 96 hrs by microscopic analysis; conditions: Tulahuen C2C4, L6, 96 h

Compound | IC50 [1] [µM] | selectivity ratio [2] | inhibition at 10 µM [3] [%] | other results
Cc1ccccc1C(=O)Nc1cccc(N)n1 | 4.6 | > 19 | – | –
Cc1ccccc1C(=O)Nc1ccccc1C#N | – | – | < 10 | –
Cc1ccccc1C(=O)Nc1ccon1 | – | – | < 10 | –
Cc1ccccc1C(=O)Nc1ncco1 | – | – | < 10 | –
Cc1ccccc1C(=O)Nc1cc[nH]n1 | – | – | < 10 | –
Cc1ccccc1C(=O)Nc1ncns1 | – | – | < 10 | –
Cc1ccccc1C(=O)Nc1ccsc1 | – | – | < 10 | –
Cc1ccccc1C(=O)N(C)c1ccccn1 | – | – | 18 | –
CCc1ccccc1C(=O)Nc1ccccn1 | 2.74 | 30 | – | –
O=C(Nc1ccccn1)c1ccccc1F | – | – | 35 | –
O=C(Nc1ccccn1)c1ccccc1Cl | – | – | 44 | –
O=C(Nc1ccccn1)c1ccccc1OC(F)(F)F | – | – | 13 | –
Cc1c(F)cccc1C(=O)Nc1ccccn1 | 0.89 | 94 | – | IC50 (L6): 310 µM; solubility kinetic [4]: 25 µg/mL (≈ 109 µM); solubility kinetic [5]: 50 µg/mL (≈ 217 µM); IC50 (Leishmania donovani): > 131 µM; fraction unbound [6]: 0.321; IC50 (Plasmodium falciparum): 103 µM; IC50 [7]: 0.61 µM; logD [8]: 2.6; CLint (Liver microsome): 58 µL/min/mg; IC50 (Trypanosoma cruzi): 198 µM
O=C(Nc1ccccn1)c1cccc(F)c1 | 7.33 | 11 | – | –
Cc1c(Cl)cccc1C(=O)Nc1ccccn1 | 0.63 | 132 | – | –
Cc1c(Br)cccc1C(=O)Nc1ccccn1 | 5.7 | 15 | – | –
Cc1cccc(C(=O)Nc2ccccn2)c1C | 3.5 | 24 | – | –
COc1cccc(C(=O)Nc2ccccn2)c1C | – | – | 10 | –
Cc1ncccc1C(=O)Nc1ccccn1 | – | – | 21 | –
Cc1cc(F)ccc1C(=O)Nc1ccccn1 | 1.9 | 44 | – | –
Cc1cc(Cl)ccc1C(=O)Nc1ccccn1 | 1.1 | 76 | – | –
COc1ccc(C(=O)Nc2ccccn2)c(C)c1 | – | – | < 10 | –

Compound | IC50 [1] [µM] | selectivity ratio [2] | inhibition at 10 µM [3] [%] | other results
Cc1ccc(C(=O)Nc2ccccn2)c(C)c1 | 0.98 | 85 | – | IC50 (L6): 283 µM; IC50 (Leishmania donovani): > 133 µM; IC50 (Plasmodium falciparum): 93 µM; IC50 [7]: 0.24 µM; IC50 (Trypanosoma cruzi): 187 µM
CCC/C=C/c1ccc(C(=O)Nc2ccccn2)c(C)c1 | – | – | 24 | –
Cc1cc(-c2ccccc2)ccc1C(=O)Nc1ccccn1 | – | – | < 10 | –
Cc1ccc(F)cc1C(=O)Nc1ccccn1 | – | – | < 10 | –
Cc1ccc(Br)cc1C(=O)Nc1ccccn1 | – | – | < 10 | –
Cc1ccc(C)c(C(=O)Nc2ccccn2)c1 | – | – | 22 | –
COc1ccc(C)c(C(=O)Nc2ccccn2)c1 | – | – | < 10 | –
Cc1ccncc1C(=O)Nc1ccccn1 | – | – | < 10 | –
Cc1cccc(C)c1C(=O)Nc1ccccn1 | – | – | < 10 | –
Cc1cccc(F)c1C(=O)Nc1ccccn1 | – | – | 45 | –
Cc1cccnc1C(=O)Nc1ccccn1 | – | – | 12 | –
Cc1ccnc(NC(=O)c2cccc(F)c2C)c1 | 0.83 | 100 | – | solubility kinetic [4]: 25 µg/mL (≈ 102 µM); solubility kinetic [5]: > 100 µg/mL; fraction unbound [6]: 0.276; logD [8]: 3.5; CLint (Liver microsome): 237 µL/min/mg
Cc1ccnc(NC(=O)c2ccc(F)c(F)c2C)c1 | 0.9 | 93 | – | IC50 (L6): 223 µM; IC50 (Leishmania donovani): > 113 µM; IC50 (Plasmodium falciparum): 72 µM; IC50 [7]: 0.64 µM; IC50 (Trypanosoma cruzi): 147 µM
Cc1c(C(=O)Nc2cc(Cl)ccn2)ccc(F)c1F | 0.53 | 160 | – | –
Cc1c(F)cccc1C(=O)Nc1cc(F)ccn1 | 0.1 | 851 | – | –
Cc1c(C(=O)Nc2cc(F)ccn2)ccc(F)c1F | 0.19 | 450 | – | –
COc1ccc(NC(=O)c2cccc(F)c2C)nc1 | 2.3 | 4 | – | –
COc1ccc(NC(=O)c2ccc(F)cc2C)nc1 | 2.6 | 32 | – | –
O=C(Nc1ccccn1)c1ccccc1 | 9.07 | 9.2 | – | –
O=C(Nc1ccc2ccccc2n1)c1ccccc1-c1ccccc1 | – | – | 53 | –
Cc1ccc(NC(=O)c2cc(S(=O)(=O)NC(C)(C)C)ccc2C)nc1 | – | – | 12 | –
CCN(CC)CCCC(C)Nc1ccnc2cc(Cl)ccc12 (configuration not stated) [CHLOROQUINE] | – | – | – | EC50 (Plasmodium falciparum): 0.11 µg/mL (≈ 0.344 µM)
